The results in this text go back to ChEMBL document CHEMBL2034857, “Discovery of the macrocycle (9E)-15-(2-(pyrrolidin-1-yl)ethoxy)-7,12,25-trioxa-19,21,24-triaza-tetracyclo[18.3.1.1(2,5).1(14,18)]hexacosa-1(24),2,4,9,14(26),15,17,20,22-nonaene (SB1578), a potent inhibitor of janus kinase 2/fms-like tyrosine kinase-3 (JAK2/FLT3) for the treatment of rheumatoid …” (J Med Chem, 2012).

In one data set the target is Cytochrome P450 2D6 (Homo sapiens, UniProt P10635). The experiment in a line: Inhibition of CYP2D6 in human liver microsomes using dextromethorphan as substrate by LC-MS/MS analysis. The format is ADME, Microsome. In general terms: Liver microsomes are a subcellular fraction often used to study metabolism.
A short description of data set [1]: Oral bioavailability in Wistar rat at 50 mg/kg. It is filed as ADME, organism-based. The conditions noted are these: in vivo. Put shortly:
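Single oral gavage at 50 (mouse, rat), 5 (dog) or 20 (monkey) mg/kg; rodents and monkeys received suspensions in 0.5% methylcellulose/0.1% Tween 80, dogs gelatin capsules. Serial blood taken 0–24 h into K3EDTA, plasma stored at −70 °C. Parameters estimated by noncompartmental analysis, n = 3 per species (mouse values from mean concentration–time data, 3 mice per time point).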

The target of data set [2] is T1, Cytochrome P450 1A2 (Homo sapiens, UniProt P05177).
T1 sequence (P05177 whole entry): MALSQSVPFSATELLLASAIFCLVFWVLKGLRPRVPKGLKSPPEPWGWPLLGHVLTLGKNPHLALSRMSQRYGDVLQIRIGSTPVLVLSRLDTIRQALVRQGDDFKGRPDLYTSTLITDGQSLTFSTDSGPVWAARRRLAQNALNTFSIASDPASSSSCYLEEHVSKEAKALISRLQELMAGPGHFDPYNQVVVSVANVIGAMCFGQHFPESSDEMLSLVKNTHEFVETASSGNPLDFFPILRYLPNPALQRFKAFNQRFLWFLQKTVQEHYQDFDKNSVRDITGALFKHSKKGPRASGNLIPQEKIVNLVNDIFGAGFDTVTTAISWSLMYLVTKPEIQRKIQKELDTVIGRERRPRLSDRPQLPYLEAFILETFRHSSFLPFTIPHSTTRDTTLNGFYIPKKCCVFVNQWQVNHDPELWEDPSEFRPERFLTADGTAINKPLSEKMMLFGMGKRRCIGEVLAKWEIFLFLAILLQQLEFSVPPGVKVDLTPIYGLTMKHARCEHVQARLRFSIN
The experiment in a line: Induction of CYP1A2 in human liver microsomes. It is filed as ADME, Microsome.

Data set [3] in a line: Half life in mouse liver microsomes. The format is ADME, Microsome.
For data set [4], the target named is T1, Cytochrome P450 1A2. The experiment in a line: Inhibition of CYP1A2 in human liver microsomes using phenacetin as substrate by LC-MS/MS analysis. The format is ADME, Microsome.
The test system of another data set is BaF3. The experiment in a line: Antiproliferative activity against mouse BAF3 cells expressing JAK2 V617F mutant after 48 hrs by luciferase reporter gene assay. It is filed as functional. The settings on record: BaF3, 48 h. In general terms: A reporter such as luciferase makes a cellular process visible.
The nature of data set [5]: Efflux ratio of apparent permeability across human Caco2 cells at 10 uM after 120 mins by LC-MS/MS analysis. The settings on record: Caco-2. The format is ADME, cell-based. In a few lines:
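Caco-2 monolayers (passage 40–60) seeded at 1 × 10⁵ cells/cm², used on day 20; HBSS pH 7.4 with 25 mM HEPES and 4.45 mM glucose, 37 °C, 5% CO₂; 10 μM final (1% DMSO) dosed apical or basolateral, 120 min; both compartments quantified by LC-MS/MS; duplicate; reference compounds as controls; monolayer integrity by lucifer yellow permeation.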
Background: Caco-2 monolayers are a common model of the intestinal barrier.

A short description of data set [6]: Plasma protein binding in dog at 1000 ng/mL by equilibrium dialysis. It is filed as ADME, cell-free, Canis lupus familiaris. The conditions noted are these: read-out: PPB (converted). In a few lines:
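Equilibrium dialysis of plasma (mouse, rat, dog, monkey, human) spiked to 1000 ng/mL final against PBS, 4 h at 37 °C; buffer side extracted with MTBE in triplicate and analyzed by LC-MS/MS.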

Data set [7] is described as follows: Terminal half life in Wistar rat at 50 mg/kg, po. The format is ADME, organism-based. The arrangement: dose 50 mg/kg, route oral. The settings on record: in vivo, read-out: beta t1/2 (converted). In a few lines: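 Single oral dose by gavage as suspension in 0.5% methylcellulose/0.1% Tween 80 (mouse, rat, monkey) or in gelatin capsules (dog). Serial blood samples taken from 0 to 24 h into K3EDTA tubes; plasma stored at −70 °C until analysis. Parameters derived by noncompartmental methods. Rat, dog and monkey n = 3; mouse values estimated from mean concentration-time data, n = 3 mice per time point.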

In data set [8] the target is Tyrosine-protein kinase JAK2 (Homo sapiens, UniProt O60674). The experiment in a line: Inhibition of recombinant JAK2 using poly(Glu,Ala,Tyr) as substrate after 2 hrs by luminometric assay.
The target in data set [9] is T2, Tyrosine-protein kinase JAK3 (Homo sapiens, UniProt P52333).
T2 sequence (P52333 whole entry): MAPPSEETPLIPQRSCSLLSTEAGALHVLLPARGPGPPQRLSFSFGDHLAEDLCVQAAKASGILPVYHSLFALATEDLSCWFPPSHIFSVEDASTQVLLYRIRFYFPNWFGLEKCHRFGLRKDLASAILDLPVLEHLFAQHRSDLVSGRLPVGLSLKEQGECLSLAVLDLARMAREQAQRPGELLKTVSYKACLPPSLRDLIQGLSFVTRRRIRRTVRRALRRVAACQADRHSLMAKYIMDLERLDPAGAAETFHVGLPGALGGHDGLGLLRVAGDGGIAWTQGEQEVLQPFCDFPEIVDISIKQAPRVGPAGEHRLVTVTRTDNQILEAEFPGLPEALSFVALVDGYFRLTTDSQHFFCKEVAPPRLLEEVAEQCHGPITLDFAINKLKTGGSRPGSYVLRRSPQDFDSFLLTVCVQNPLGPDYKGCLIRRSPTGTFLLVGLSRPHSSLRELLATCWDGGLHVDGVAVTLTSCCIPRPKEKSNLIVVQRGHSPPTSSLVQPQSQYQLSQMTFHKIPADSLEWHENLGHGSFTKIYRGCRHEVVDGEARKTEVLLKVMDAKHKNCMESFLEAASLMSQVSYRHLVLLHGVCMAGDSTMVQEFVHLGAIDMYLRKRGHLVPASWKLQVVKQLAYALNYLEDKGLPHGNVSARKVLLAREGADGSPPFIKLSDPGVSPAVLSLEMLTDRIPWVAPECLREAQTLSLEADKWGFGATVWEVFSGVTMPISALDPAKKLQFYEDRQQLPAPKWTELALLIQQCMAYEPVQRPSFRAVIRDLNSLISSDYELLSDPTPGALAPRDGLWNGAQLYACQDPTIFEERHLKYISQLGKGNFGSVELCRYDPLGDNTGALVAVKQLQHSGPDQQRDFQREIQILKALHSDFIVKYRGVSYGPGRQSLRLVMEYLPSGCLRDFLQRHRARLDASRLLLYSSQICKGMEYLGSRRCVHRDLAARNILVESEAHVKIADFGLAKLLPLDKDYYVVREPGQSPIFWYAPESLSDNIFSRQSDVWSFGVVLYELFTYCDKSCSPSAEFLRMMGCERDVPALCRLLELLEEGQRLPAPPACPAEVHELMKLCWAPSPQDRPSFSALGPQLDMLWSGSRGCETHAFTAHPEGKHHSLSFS
The experiment in a line: Inhibition of recombinant JAK3 using poly(Glu,Ala,Tyr) as substrate after 2 hrs by luminometric assay.

Data set [10] deals with Cyclin-dependent kinase 2 (Homo sapiens, UniProt P24941). The experiment in a line: Inhibition of recombinant CDK2 using RbING as substrate after 2 hrs by luminometric assay.
The target of the next data set is Cytochrome P450 3A4 (Homo sapiens, UniProt P08684). The experiment in a line: Induction of CYP3A4 in human liver microsomes. The format is ADME, Microsome.
Data set [11] concerns the target Macrophage colony-stimulating factor 1 receptor (Homo sapiens, UniProt P07333). The experiment in a line: Inhibition of c-fms.

Chain of Tyrosine-protein kinase JAK2 (O60674 whole entry): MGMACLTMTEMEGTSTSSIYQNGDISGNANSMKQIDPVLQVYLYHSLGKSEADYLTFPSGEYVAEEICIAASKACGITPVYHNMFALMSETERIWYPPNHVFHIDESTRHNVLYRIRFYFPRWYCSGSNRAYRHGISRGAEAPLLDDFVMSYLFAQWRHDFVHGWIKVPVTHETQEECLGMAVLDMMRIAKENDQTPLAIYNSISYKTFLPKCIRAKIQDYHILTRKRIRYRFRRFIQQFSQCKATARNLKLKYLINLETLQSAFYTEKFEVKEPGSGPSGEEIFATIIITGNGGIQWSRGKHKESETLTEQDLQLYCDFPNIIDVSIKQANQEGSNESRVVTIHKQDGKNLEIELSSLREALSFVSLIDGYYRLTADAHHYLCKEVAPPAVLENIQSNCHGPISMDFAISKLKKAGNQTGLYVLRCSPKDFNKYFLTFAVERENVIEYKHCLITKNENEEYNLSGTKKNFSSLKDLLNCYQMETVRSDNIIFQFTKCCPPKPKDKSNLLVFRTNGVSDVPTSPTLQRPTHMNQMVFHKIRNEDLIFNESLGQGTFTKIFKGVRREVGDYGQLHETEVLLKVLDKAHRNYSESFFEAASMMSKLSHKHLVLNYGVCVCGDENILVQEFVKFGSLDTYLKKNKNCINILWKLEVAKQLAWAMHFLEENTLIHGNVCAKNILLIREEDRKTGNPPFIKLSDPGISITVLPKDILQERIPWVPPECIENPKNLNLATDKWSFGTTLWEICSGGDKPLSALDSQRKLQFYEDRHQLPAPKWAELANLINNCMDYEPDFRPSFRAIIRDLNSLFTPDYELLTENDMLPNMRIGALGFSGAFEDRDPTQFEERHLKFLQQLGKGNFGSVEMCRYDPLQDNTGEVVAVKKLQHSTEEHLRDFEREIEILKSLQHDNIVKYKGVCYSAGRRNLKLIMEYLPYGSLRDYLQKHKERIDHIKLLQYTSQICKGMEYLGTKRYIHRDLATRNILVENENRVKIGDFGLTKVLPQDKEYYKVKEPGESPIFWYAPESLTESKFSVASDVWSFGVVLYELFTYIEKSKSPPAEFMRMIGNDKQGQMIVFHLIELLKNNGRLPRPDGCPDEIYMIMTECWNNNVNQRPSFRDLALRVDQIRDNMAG
Chain of Macrophage colony-stimulating factor 1 receptor (P07333 whole entry): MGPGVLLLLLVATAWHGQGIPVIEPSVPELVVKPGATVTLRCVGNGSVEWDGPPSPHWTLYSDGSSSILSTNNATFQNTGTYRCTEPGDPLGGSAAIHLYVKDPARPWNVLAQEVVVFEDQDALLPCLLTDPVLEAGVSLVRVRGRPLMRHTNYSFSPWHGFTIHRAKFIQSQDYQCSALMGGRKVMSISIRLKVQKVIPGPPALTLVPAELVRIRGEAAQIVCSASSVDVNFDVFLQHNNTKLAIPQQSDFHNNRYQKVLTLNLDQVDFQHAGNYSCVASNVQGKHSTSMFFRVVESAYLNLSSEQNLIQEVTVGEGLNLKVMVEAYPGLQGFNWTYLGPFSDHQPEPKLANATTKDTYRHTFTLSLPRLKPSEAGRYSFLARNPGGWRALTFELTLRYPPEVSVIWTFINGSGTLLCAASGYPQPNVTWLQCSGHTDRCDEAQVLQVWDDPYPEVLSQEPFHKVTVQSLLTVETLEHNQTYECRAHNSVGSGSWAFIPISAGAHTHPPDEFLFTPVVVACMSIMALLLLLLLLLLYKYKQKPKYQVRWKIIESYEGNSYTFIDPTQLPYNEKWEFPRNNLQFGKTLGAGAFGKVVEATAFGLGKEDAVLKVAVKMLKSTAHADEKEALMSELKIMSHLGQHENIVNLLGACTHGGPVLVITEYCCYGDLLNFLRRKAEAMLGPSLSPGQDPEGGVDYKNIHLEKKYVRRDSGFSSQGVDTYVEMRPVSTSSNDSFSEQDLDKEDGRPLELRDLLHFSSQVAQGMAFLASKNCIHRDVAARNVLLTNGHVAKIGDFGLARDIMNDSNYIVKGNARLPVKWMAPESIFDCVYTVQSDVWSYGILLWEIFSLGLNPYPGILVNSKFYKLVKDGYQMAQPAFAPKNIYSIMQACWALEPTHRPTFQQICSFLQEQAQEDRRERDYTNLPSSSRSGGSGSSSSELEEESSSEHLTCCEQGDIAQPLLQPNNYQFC
Chain of Cytochrome P450 2D6 (P10635 whole entry): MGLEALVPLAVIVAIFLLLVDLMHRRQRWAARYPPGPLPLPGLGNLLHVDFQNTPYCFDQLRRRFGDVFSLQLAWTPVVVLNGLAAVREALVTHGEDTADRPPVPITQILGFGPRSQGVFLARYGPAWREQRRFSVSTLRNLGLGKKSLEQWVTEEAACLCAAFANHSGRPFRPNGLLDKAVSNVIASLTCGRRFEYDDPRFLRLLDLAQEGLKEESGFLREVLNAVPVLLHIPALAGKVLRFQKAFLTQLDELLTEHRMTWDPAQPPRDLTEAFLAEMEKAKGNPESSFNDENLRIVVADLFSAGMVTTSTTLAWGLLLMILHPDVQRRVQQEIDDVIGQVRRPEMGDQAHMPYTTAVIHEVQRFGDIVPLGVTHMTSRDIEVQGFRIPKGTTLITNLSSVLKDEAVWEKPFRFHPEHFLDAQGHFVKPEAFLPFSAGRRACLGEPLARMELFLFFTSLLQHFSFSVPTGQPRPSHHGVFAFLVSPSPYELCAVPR
Chain of Cytochrome P450 3A4 (P08684 whole entry): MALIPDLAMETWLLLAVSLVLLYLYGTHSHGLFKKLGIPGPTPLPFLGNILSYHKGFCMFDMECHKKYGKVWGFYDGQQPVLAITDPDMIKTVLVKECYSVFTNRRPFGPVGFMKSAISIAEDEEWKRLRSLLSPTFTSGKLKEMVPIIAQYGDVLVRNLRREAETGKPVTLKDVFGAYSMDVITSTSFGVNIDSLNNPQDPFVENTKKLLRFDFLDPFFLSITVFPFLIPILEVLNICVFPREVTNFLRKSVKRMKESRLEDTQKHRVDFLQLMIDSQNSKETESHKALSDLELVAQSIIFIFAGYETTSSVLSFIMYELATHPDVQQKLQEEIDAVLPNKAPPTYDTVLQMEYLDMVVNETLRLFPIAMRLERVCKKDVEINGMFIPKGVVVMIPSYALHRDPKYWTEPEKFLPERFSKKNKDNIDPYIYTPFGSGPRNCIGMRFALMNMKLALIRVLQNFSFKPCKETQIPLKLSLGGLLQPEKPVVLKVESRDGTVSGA

Consider `C1=C2COC/C=C/COCc3cc(ccc3OCCN3CCCC3)Nc3nccc(n3)C(=C1)O2` (mixture of isomers) [CT-1578], for which the IC50 (commonly the concentration at which inhibition is half-maximal) on Cytochrome P450 2D6 was over 10000 nM; at Cytochrome P450 1A2 [4], over 10000 nM; in [8], 46 nM; in data set [9], 4300 nM; in [10], 7000 nM; in data set [11], 69 nM. The bioavailability (in general, dose-corrected exposure relative to a reference, in per cent) in data set [1] worked out at 6%. For the same compound, the Activity result on Cytochrome P450 1A2 [2] and at Cytochrome P450 3A4 was “Not Active” in each case. Also, the half-life in [3] is 0.45 h; in data set [7], 3.6 h. Also, in the data set on BaF3, the GI50 – broadly, the concentration at which growth is held to half of that of the control – is 250 nM. The efflux ratio (as a rule, the permeability from basolateral to apical divided by that in the opposite direction, in the common usage) at 2 h, 10 µM in [5] is 1.1. Besides, the fraction unbound at 1000 ng/mL in data set [6] was 0.127.
